From ChEMBL document CHEMBL1135673, “Antitumor imidazotetrazines. 41. Conjugation of the antitumor agents mitozolomide and temozolomide to peptides and lexitropsins bearing DNA major and minor groove-binding structural motifs” (J Med Chem, 2002)
Peptide text beside a SMILES is read from it. * marks the point of attachment. X1 = O=C(c1ncn2c(=O)n(CCCl)nnc12)*

Assays:
Type in all cases: functional, cell-based
[1] = In vitro cytotoxicity against mouse TLX5 lymphoma cells
Summary of the method: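 TLX5 lymphoma cells kept in exponential growth at 2 × 10⁴ cells/mL in RPMI 1640 with 15% fetal calf serum. Cells were dosed with drug in DMSO (10 μL per 2 mL well), triplicate wells per concentration, with DMSO-only controls. After 72 h at 37 °C under 5% CO₂, cells were Coulter-counted. IC₅₀ was taken from % of control growth plots as the mean of two determinations.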

[2] = In vitro cytotoxicity against human xeroderma pigmentosum fibroblast cells HMGZip (mer-)
Summary of the method: (§1)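 Xeroderma pigmentosum fibroblasts HMGZip 1a (Mer⁻) and HMGhAT 2b (Mer⁺) grown in MEM, plated at 1000 cells/well, and assayed by the method of Baer et al.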

[3] = In vitro cytotoxicity against human xeroderma pigmentosum fibroblast cells […] (mer+); summary of the method: as §1

SMILES	IC50 [1] [µM]	IC50 [2] [µM]	IC50 [3] [µM]
COC(=O)[C@@H](NC(=O)[C@H](C)NC(=O)c1ncn2c(=O)n(CCCl)nnc12)C(C)C	6.9		
CC(C)C[C@@H](NC(=O)c1ncn2c(=O)n(CCCl)nnc12)C(=O)O		57	
COC(=O)C(CCCCN)NC(=O)c1ncn2c(=O)n(CCCl)nnc12 (stereo not drawn)		68	
NC(=O)CNC(=O)c1ncn2c(=O)n(CCCl)nnc12	34		
C[C@@H](NC(=O)c1ncn2c(=O)n(CCCl)nnc12)C(=O)O		198	
COC(=O)C(CO)NC(=O)c1ncn2c(=O)n(CCCl)nnc12 (stereo not drawn)	5		
COC(=O)C(C)NC(=O)c1ncn2c(=O)n(CCCl)nnc12 (stereo not drawn)	1.5		
CC(C)(C)NC(=O)c1ncn2c(=O)n(CCCl)nnc12	2		
O=C(O)c1ncn2c(=O)n(CCCl)nnc12	15.8		
COC(=O)C(CCSC)NC(=O)c1ncn2c(=O)n(CCCl)nnc12 (stereo not drawn)	50		
CC(C)[C@H](NC(=O)[C@@H](NC(=O)c1ncn2c(=O)n(CCCl)nnc12)[C@@H](C)O)C(=O)NCC(=O)O		437	> 500
COC(=O)C(Cc1c[nH]c2ccccc12)NC(=O)c1ncn2c(=O)n(CCCl)nnc12 (stereo not drawn)	3.7		
CCOC(=O)CNC(=O)c1ncn2c(=O)n(CCCl)nnc12	25		
NCCCCC(NC(=O)c1ncn2c(=O)n(CCCl)nnc12)C(=O)O (stereo not drawn)		42	
CC(C)[C@H](NC(=O)[C@@H](NC(=O)c1ncn2c(=O)n(CCCl)nnc12)[C@@H](C)O)C(=O)NCC(=O)N[C@@H](CCCN=C(N)N)C(=O)O (X1-TVGR-OH)		288	> 500
CC(C)[C@H](NC(=O)[C@@H](NC(=O)c1ncn2c(=O)n(CCCl)nnc12)[C@@H](C)O)C(=O)N[C@@H](CO)C(=O)N[C@@H](CCCN=C(N)N)C(=O)O (X1-TVSR-OH)		351	> 500
NC(=O)c1ncn2c(=O)n(CCCl)nnc12 [MITOZOLOMIDE]	2.5	20	30
Cn1nnc2c(C(N)=O)ncn2c1=O [TEMOZOLOMIDE]	5		
